Experiments:
[1] = test system: Rattus norvegicus; assay: (§1) Cognitive enhancing effect in Charles Foster rat assessed as reversal of scopolamine-induced amnesia measured as transfer latency at 5 mg/kg, po for 8 days administered 1 hr prior to scopolamine-challenge on day 7 measured on day 8 by elevated plus maze test (reference value: 62.17 +/- 0.47 seconds); format: functional
[2] = test system: Rattus norvegicus; assay: Cognitive enhancing effect in po dosed Wistar rat assessed as reversal of learning impairment measured as transfer latency administered for 8 days by elevated plus maze test; format: functional, organism-based
Summary of the method: (§2)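 Oral dosing at 5 or 10 mg/kg for 8 days, suspended in 0.3% carboxymethyl cellulose; vehicle-treated controls. Transfer latency on elevated plus maze measured on first and second days of exposure (treatment days 7 and 8). Mean ± SEM, n = 6, one-way ANOVA versus vehicle control.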

[3] = test system: Rattus norvegicus; assay: (§3) Cognitive enhancing effect in Charles Foster rat assessed as reversal of scopolamine-induced amnesia measured as transfer latency at 5 mg/kg, po for 8 days administered 1 hr prior to scopolamine-challenge on day 7 measured on same day by elevated plus maze test (reference value: 67.83 +/- 0.94 seconds); format: functional
[4] = test system: Rattus norvegicus; assay: Activity at AChE in Charles Foster rat prefrontal cortex assessed as substrate hydrolyzed per mg of protein at 5 mg/kg, po for 8 days by Ellman's method (reference value: 45.83 +/- 0.94 mol/min); format: functional
[5] = test system: Rattus norvegicus; assay: as §1, with “10” for “5”; format: functional
[6] = test system: Rattus norvegicus; assay: Activity at AChE in Charles Foster rat hippocampus assessed as substrate hydrolyzed per mg of protein at 10 mg/kg, po for 8 days by Ellman's method (reference value: 47.50 +/- 0.84 mol/min); format: functional
[7] = test system: Rattus norvegicus; assay: Cognitive enhancing effect in Wistar rat assessed as reversal of learning impairment measured as transfer latency at 5 mg/kg, po for 8 days measured on second day of test by elevated plus maze test (reference value: 66.824 +/- 0.47 seconds); format: functional; summary of the method: as §2
[8] = test system: Rattus norvegicus; assay: Activity at AChE in Charles Foster rat hippocampus assessed as substrate hydrolyzed per mg of protein at 5 mg/kg, po for 8 days by Ellman's method (reference value: 47.50 +/- 0.84 mol/min); format: functional
[9] = test system: Rattus norvegicus; assay: Cognitive enhancing effect in Wistar rat assessed as reversal of learning impairment measured as transfer latency at 5 mg/kg, po for 8 days measured on first day of test by elevated plus maze test (reference value: 70.846 +/- 0.76 seconds); format: functional; summary of the method: as §2
[10] = molecular target: T1, Cholinesterase (Homo sapiens, UniProt P06276); assay: Inhibition of human serum BChE using butyrylthiocholine iodide as substrate preincubated for 20 mins prior to substrate addition by Ellman's method
T1 sequence (P06276 whole entry): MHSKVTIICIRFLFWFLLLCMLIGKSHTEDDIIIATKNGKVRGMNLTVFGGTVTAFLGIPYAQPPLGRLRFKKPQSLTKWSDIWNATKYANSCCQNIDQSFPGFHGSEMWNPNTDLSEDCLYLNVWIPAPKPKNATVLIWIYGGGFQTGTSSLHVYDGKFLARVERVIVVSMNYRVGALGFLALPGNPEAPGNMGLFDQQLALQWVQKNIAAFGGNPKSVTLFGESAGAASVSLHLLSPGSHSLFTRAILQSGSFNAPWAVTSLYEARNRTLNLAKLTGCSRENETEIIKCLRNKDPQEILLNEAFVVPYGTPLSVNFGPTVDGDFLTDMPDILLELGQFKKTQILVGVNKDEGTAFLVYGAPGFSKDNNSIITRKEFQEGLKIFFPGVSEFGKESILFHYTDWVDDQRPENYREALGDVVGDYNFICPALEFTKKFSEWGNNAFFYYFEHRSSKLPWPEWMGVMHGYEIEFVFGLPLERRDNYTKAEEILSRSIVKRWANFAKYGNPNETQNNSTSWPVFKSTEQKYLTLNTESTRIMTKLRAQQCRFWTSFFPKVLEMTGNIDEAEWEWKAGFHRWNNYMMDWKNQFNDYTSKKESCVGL
Summary of the method: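 Human serum BChE was dissolved in 0.1% gelatine. The final mix held 0.1 M phosphate pH 8.0, DTNB, 0.02 unit/mL enzyme and butyrylthiocholine iodide. Five inhibitor concentrations spanning 20–80% inhibition were preincubated with enzyme for 20 min at 37 °C, then substrate was added. Rate was read at 412 nm over 5 min against an enzyme-free blank. Each point was run in triplicate, and IC50 was read graphically from log concentration–% inhibition curves.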

[11] = test system: Rattus norvegicus; assay: Activity at AChE in Charles Foster rat hypothalamus assessed as substrate hydrolyzed per mg of protein at 10 mg/kg, po for 8 days by Ellman's method (reference value: 40.50 +/- 0.76 mol/min); format: functional
[12] = molecular target: T2, Acetylcholinesterase (Electrophorus electricus, UniProt O42275); assay: Non competitive inhibition of electric eel AChE using acetylthiocholine iodide as substrate by Lineweaver-Burk plot analysis
T2 sequence (O42275 whole entry): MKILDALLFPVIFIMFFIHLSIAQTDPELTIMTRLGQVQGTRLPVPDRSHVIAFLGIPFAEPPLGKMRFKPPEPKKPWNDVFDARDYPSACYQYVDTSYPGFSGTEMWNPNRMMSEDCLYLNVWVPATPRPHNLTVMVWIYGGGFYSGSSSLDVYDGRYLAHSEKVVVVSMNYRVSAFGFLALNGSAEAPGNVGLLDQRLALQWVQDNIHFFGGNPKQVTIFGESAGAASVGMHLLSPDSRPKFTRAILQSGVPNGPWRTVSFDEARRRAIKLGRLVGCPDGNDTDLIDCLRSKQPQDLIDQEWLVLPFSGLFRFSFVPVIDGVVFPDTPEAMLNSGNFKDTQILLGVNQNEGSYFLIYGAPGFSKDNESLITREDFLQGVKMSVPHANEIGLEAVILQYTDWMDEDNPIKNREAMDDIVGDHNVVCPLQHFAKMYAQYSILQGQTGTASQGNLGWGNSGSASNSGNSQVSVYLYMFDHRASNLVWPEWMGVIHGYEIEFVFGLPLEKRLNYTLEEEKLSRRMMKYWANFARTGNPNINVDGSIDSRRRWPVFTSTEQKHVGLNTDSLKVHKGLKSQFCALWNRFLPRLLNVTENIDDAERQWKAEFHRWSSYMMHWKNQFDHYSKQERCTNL

[13] = test system: Rattus norvegicus; assay: Cognitive enhancing effect in Wistar rat assessed as reversal of learning impairment measured as transfer latency at 10 mg/kg, po for 8 days measured on second day of test by elevated plus maze test (reference value: 66.824 +/- 0.47 seconds); format: functional; summary of the method: as §2
[14] = test system: Rattus norvegicus; assay: as §3, with “10” for “5”; format: functional
[15] = test system: Rattus norvegicus; assay: Cognitive enhancing effect in Wistar rat assessed as reversal of learning impairment measured as transfer latency at 10 mg/kg, po for 8 days measured on first day of test by elevated plus maze test (reference value: 70.846 +/- 0.76 seconds); format: functional; summary of the method: as §2
[16] = test system: Rattus norvegicus; assay: Activity at AChE in Charles Foster rat prefrontal cortex assessed as substrate hydrolyzed per mg of protein at 10 mg/kg, po for 8 days by Ellman's method (reference value: 45.83 +/- 0.94 mol/min); format: functional
[17] = test system: Rattus norvegicus; assay: Toxicity in albino rat assessed as mortality upto 100 mg/kg after 30 mins to 48 hrs; format: organism-based; set-up: dose 100 mg/kg; settings: in vivo
Summary of the method: (§4)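 Acute toxicity followed OECD guidelines. Nulliparous, non-pregnant female albino rats (120–150 g) were fasted overnight with water ad libitum. Graded oral doses up to 100 mg/kg were given in 0.3% carboxymethyl cellulose. Rats were observed continuously for 30 min, at 2 h and up to 48 h for behavioural or autonomic changes, tremors, convulsions, salivation, diarrhoea, sleep, lacrimation, cardiovascular signs, feeding and mortality.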

[18] = Selectivity ratio of IC50 for human serum BChE to IC50 for electric eel AChE
Summary of the method: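 Ratio of IC50 (BChE) to IC50 (AChE). Both came from Ellman assays at 0.1 M phosphate pH 8.0 and 0.02 unit/mL enzyme: AChE (stock in phosphate buffer) with acetylthiocholine, human serum BChE (stock in 0.1% gelatine) with butyrylthiocholine.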

[19] = molecular target: T1, Cholinesterase; assay: Competitive inhibition of human serum BChE using butyrylthiocholine iodide as substrate by Lineweaver-Burk plot analysis
Summary of the method: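 Ellman assay in phosphate buffer pH 8 with a fixed amount of cholinesterase. Thiocholine substrate was varied from below to above, but near, Km, with or without inhibitor. Inhibition type was assigned from Lineweaver–Burk plots.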

[20] = test system: Rattus norvegicus; assay: Toxicity in albino rat assessed as change in normal behavioral response upto 100 mg/kg after 30 mins to 48 hrs; format: organism-based; set-up: dose 100 mg/kg; settings: in vivo; summary of the method: as §4
[21] = molecular target: T2, Acetylcholinesterase; assay: Inhibition of electric eel AChE using acetylthiocholine iodide as substrate preincubated for 20 mins prior to substrate addition by Ellman's method
[22] = test system: Rattus norvegicus; assay: Activity at AChE in Charles Foster rat hypothalamus assessed as substrate hydrolyzed per mg of protein at 5 mg/kg, po for 8 days by Ellman's method (reference value: 40.50 +/- 0.76 mol/min); format: functional

Compound | Time [1] | Activity [2] | Time [3] | Activity [4] | Time [5] | Activity [6] | Time [7] | Activity [8] | Time [9] | IC50 [10] | Activity [11] | Ki [12] | Time [13] | Time [14] | Time [15] | Activity [16] | Activity [17] | Ratio IC50 [18] | Ki [19] | Activity [20] | further results
O=C(NN=C(c1ccccc1)c1ccccc1)Nc1ccncc1 | 56.13 s | Dose-dependent effect | 64.57 s | 32.67 mol/min | 54.17 s | 32 mol/min | 40.42 s | 33.67 mol/min | 46.81 s | 18500 nM | 29.17 mol/min | 82 nM | 37.97 s | 61.83 s | 43.73 s | 30 mol/min | Non-toxic | 355 | 16800 nM | Non-toxic | IC50 ([21]; read-out: IC50): 52 nM; Activity [22]: 31 mol/min
C/C(=N\NC(=O)Nc1ccncc1)c1ccc(O)cc1 | 60.5 s | Dose-dependent effect | 65.33 s | 35.5 mol/min | 56.83 s | 34.17 mol/min | 43.17 s | 36.33 mol/min | 48.07 s | 358 nM | 31.5 mol/min | 246 nM | 39.5 s | 64.17 s | 48.17 s | 33.83 mol/min | Non-toxic | 2.46 | 628 nM | Non-toxic | IC50 ([21]; read-out: IC50): 145 nM; IC50 ([21]; read-out: pIC50 (converted)): 148 nM; Activity [22]: 34.13 mol/min
